Source: PubChem BioAssay (The Scripps Research Institute Molecular Screening Center)
IMP-1 inhibitor – blocks Pseudomonas aeruginosa IMP-1 metallo-beta-lactamase; purified IMP-1, nitrocefin hydrolysis, epi-absorbance fluorescence; hit rate 0.45% among 290,000; inhibition, % at 5.6 µM;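 active = inhibition above the mean plus 3 SD of all compounds in the same screening run, cut at about 4.5% in these data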;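 note: 0% = IMP-1 with DMSO and 100% = DMSO wells lacking enzyme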
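System: Purified IMP-1 | Read-out basis: Percent enzyme inhibition | Controls: IMP-1 with DMSO as 0%, enzyme-free DMSO as 100% | Replicates: One well per compound | Doses: 5.6 µM nominal single concentration | Detection: Epi-absorbance fluorescence, 480 nm excitation, 530 nm emission | Incubation: 25 °C, 15 min preincubation, 25 min reaction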
sPLA2-III inh – Blocks human group III sPLA2 activity. Q9NZ20. QFRET BODIPY PC-A2 liposome hydrolysis, fluorescence. inhibition, % at 12.2 µM. hit rate 0.56% among 370,000. AID 743126;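 active = inhibition above mean plus 3 SD of compounds lying within the high and low control bounds, cut at about 19% in these data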;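 note: 0% = median of test compound wells and 100% = no enzyme DMSO wells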
Target sequence (Q9NZ20 whole entry, looked up): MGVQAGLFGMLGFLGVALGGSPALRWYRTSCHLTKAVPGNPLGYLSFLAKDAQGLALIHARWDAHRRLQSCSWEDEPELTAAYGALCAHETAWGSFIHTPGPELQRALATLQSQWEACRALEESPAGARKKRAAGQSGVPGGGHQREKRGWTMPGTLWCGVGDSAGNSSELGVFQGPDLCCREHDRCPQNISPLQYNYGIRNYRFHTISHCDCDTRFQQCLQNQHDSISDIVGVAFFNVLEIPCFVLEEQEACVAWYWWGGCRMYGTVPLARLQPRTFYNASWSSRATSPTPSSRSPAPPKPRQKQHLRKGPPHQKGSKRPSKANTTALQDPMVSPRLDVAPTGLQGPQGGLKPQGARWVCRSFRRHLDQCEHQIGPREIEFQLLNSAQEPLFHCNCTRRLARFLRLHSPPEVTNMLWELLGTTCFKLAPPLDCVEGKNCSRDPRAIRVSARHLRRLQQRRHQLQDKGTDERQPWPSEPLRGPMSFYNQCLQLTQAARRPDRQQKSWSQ
PfM18AAP inh – PfM18AAP enzyme inhibition | AID 1822 | inhibition, % at 7.35 µM | hit rate 1.2% among 290,000 | recombinant PfM18AAP, H-Glu-NHMec fluorogenic cleavage;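 active = inhibition above the campaign mean inhibition over all tested compounds plus 3 SD, cut at about 28% in these data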;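 note: 0% = plate median of test compound wells and 100% = 2 mM ZnCl2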
VIM-2 inh – blocks Pseudomonas aeruginosa VIM-2 metallo-beta-lactamase. purified VIM-2, nitrocefin hydrolysis, epi-absorbance fluorescence. inhibition, % at 5.6 µM. hit rate 0.89% among 290,000;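 active = inhibition above the mean of all tested compounds plus 3 SD, cutoff set per screening run, cut at about 7.5% in these data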;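 note: red hydrolysis product quenches plate fluorescence so inhibitors raise well fluorescence; 0% = enzyme with DMSO and 100% = DMSO without enzyme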
Numbers without * were called inactive; x = no result given. Most compounds without a hit are left out; they make up all but 2.4% or so of the library.

SMILES	IMP-1 inhibitor	sPLA2-III inh	PfM18AAP inh	VIM-2 inh
COc1cc2[nH]c(=S)nc(NCc3cccnc3)c2cc1OC	-4	4	30*	-4
O=C1CCC(=O)c2ccc3c4c(ccc1c24)CC3	x	-12	x	x
CCCc1nc(SCc2cccnc2)c2c(=O)n(C)c(=O)n(C)c2n1	-5	-3	2	10*
O=C(CSc1nc2cc([N+](=O)[O-])ccc2n1-c1ccccc1)NCc1ccc2c(c1)OCO2	-4	-2	38*	-3
CC(=O)N1CCOc2ccc(S(=O)(=O)Nc3ccc(Cl)cn3)cc21	22*	-1	-3	-2
CC1OC(Oc2c(-c3cc(O)c(O)c(O)c3)oc3cc(O)cc(O)c3c2=O)C(O)C(O)C1O (stereo not given)	-3	2	45*	0
O=C(CN(Cc1cccs1)C(=O)CN1C(=O)COc2ccccc21)NCc1ccco1	5.4*	-3	3	0
Cc1ccc(NNC(=O)c2c(C)noc2C)cc1Cl	-1	0	30*	-2
CCOC(=O)c1c(N)sc2c1CCN(CCc1ccccc1)C2	0	1	29*	0
CC(C)NC(=S)NC(=O)c1ccc(Cl)cc1Cl	0	15	-3	-1
COc1cccc(C2C=C(c3ccc(Br)s3)Nc3ncnn32)c1OC (stereo not given)	-5	x	32*	-4
CN(C(=O)CCc1nc2ccccc2c(=O)[nH]1)C1CCS(=O)(=O)C1 (stereo not given)	x	1	x	x
CC(=O)N1C=Cc2c(c(C)c3c([nH]c4ccccc43)c2C)C1	-2	x	13	2
COCCC(=O)N(Cc1ccc2c(c1)OCO2)C(C(=O)NC1CCCCC1)c1ccncc1 (stereo not given)	-3	9	30*	-3
Cc1ccc(/C=N/n2cc(-c3ccccc3)[nH]c2=S)s1	-4	13	53*	-4
COc1cccc(C(=O)NC2CC3CCCC(C2)N3CC(=O)Nc2ccccc2)c1 (stereo not given)	28*	-16	-3	-1
OCCCCCCNc1ccc(CCO)cc1	x	3	x	x
CCNC(=O)c1cc(Br)ccc1Cl	-1	7	8	-2
CCc1nc(N2CCN(C(=S)NCCCOC)CC2)c2c3c(sc2n1)CCCC3	-6	-20	2	-1
COC(=O)c1cc(Sc2c(Cl)cccc2Cl)ccn1	-1	1	-7	4
COc1ccc(-c2ccnc3ncnn23)cc1	-2	-4	3	-2
CC1CCN(c2ccc(/C=N/n3nnnc3N)cc2[N+](=O)[O-])CC1	-1	-2	-10	1
CC(C)C(=O)Nc1ccc(NC(=S)NC(=O)c2ccc([N+](=O)[O-])cc2)cc1	-4	12	-5	-4
CCN(CC)CCOc1nc(C)nc2c1oc1ccccc12	-3	5	11	8.6*
CCc1ccc(NC(=O)Cc2ccc(OC)cc2)cc1	0	x	-9	-2
SMILES	IMP-1 inhibitor	sPLA2-III inh	PfM18AAP inh	VIM-2 inh
O=S(=O)(Nc1ccc2c(c1)nc1n2CCN(Cc2ccccc2)C1)c1ccc(Cl)cc1	-3	-22	-9	-1
O=C(NNc1ncnc2sccc12)c1ccc(Cl)cc1	-4	3	28*	-5
CN(CC(=O)Nc1ccc(F)cc1)C(=O)COC(=O)/C=C/c1ccccc1[N+](=O)[O-]	x	-12	x	x
CN(CCO)c1cccc2c1S(=O)(=O)N(Cc1cn(Cc3ccc(Cl)cc3)nn1)Cc1ccccc1O2	x	-6	x	x
CCN1CCN(CC(=O)Nc2ccccc2)C(=O)C1=O	4.6*	0	-1	5
CN(Cc1ccccc1)C(=O)OCc1cn(Cc2ccccc2C(F)(F)F)nn1	x	-7	x	x
Cc1cccc(NC2SC(=O)N(c3ccccc3)C2=O)c1 (stereo not given)	-1	-1	8	-1
O=C1c2cccc3c(O)ccc(c23)C(=O)N1Cc1ccccc1	4	-375	12	11*
COc1ccccc1C(=O)N/C(=C/c1ccco1)C(=O)Nc1cccc(C(=O)O)c1	-4	1	16	-5
NC(=O)C1CCN(C(=O)c2cccc(S(=O)(=O)N3CCCC3)c2)CC1	x	12	x	x
CC(=O)c1ccc(N2CCN(CC(=O)NCc3ccccc3)CC2)cc1	6.5*	9	-2	1
N#CC1(C#N)CC(C=O)=C(N)C1(C#N)CC(=O)c1ccc(F)cc1 (stereo not given)	7.5*	-18	7	-1
CCn1c2ccccc2c2nc3ccccc3nc21	2	x	-1	9.9*
CCC1(C)N(O)C(C)(C)C(c2ccc(F)cc2)=[N+]1[O-] (stereo not given)	-5	1	29*	4
COc1ccc(/C=N/n2c(SC)nnc2-c2ccccc2)c(OC)c1OC	-2	-10	25	23*
CC(C)C1OC2c3cccc4cccc(c34)C2N1c1ccccc1 (stereo not given)	4.6*	-9	2	2
Cc1ccc(N(C(=O)c2csnn2)C(C(=O)NC2CCCCC2)c2cccnc2)cc1 (stereo not given)	-5	2	4	-5
Cc1ccc(N/C(N)=N/c2nc3c(c(=O)[nH]2)CCCC3)c(C)c1	5.0*	0	-3	-1
Cc1ccc(-n2ncc(C(=O)O)c2C2CCN(C(=O)OC(C)(C)C)CC2)cc1	2	-5	-11	8.4*
Cc1c(C(=O)NCc2cccs2)oc2ccc(Br)cc12	5.3*	-1	2	1
CCCCCn1nnnc1C1(C)CN(S(C)(=O)=O)CC(=O)N1Cc1ccco1 (stereo not given)	x	-3	x	x
CC(C)c1ccc(/C=C/C(=O)Nc2nn[nH]n2)cc1	-2	x	-4	-1
CCn1c(-c2ccccc2)c[nH]c1=S	-4	7	8	-4
COc1ccc(-n2nc(C(=O)NCC(=O)N3CCC(C)CC3)c3ccccc3c2=O)c(OC)c1	-2	-6	3	-3
O=C(NCCCn1ccnc1)C(Cc1ccccc1)N1C(=O)c2ccccc2C1=O (stereo not given)	-4	-4	29*	-3
SMILES	IMP-1 inhibitor	sPLA2-III inh	PfM18AAP inh	VIM-2 inh
COC(=O)CCC(C)N1CCC(Oc2ccc(C(=O)N3CCCC3)cc2)CC1 (stereo not given)	-2	9	-14	-1
CC1CCC(NC(=O)C(NS(=O)(=O)c2ccc(Br)cc2)C(C)C)CC1 (stereo not given)	x	-4	x	x
COc1ccc(-c2sc(C(=O)c3ccc(Cl)cc3Cl)cc2CC(=O)O)cc1	-1	-15	-1	11*
COCCSc1ccccc1C(=O)NCc1ccco1	-3	4	30*	-5
COc1cccc(CNC2CCC23CCC(C)CC3)c1 (stereo not given)	x	11	x	x
CN(C)/C=C1\SC(=S)N(N2C(=O)C3C4C=CC(C4)C3C2=O)C1=O (stereo not given)	-3	1	-15	12*
O=C(COc1cccc(Cl)c1)N/N=C\c1cc2ccccc2nc1Cl	-2	19	2	-3
CN(C)CCCCOc1ccccc1-c1ccccc1	1	-16	29*	-2
CCOC(=O)C1CCN(S(=O)(=O)c2ccc3[nH]c4c(c3c2)CCCC4)CC1	1	-17	-7	8.1*
